AI-2 QS mod = Vibrio harveyi AI-2 quorum sensing modulators, primary screen, JMH597 strain, luminescence/OD600 ratio; activity change, % at 7.5 µM; Vibrio harveyi JMH597 AI-2 luminescence/OD600 ratio, 9 h; stronger effect = lower value; strain lacks LuxN and CqsS sensors; 0 = neutral-control median; 0.4% of 300,000 active; in the data active means activity change below about -75%, passing the limit was not always enough;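 further: luminescence divided by OD600 gain over 9 h not by final OD600 alone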
PP1 counter = PP1-alpha phosphatase inhibitors, primary screen, counter-screen for PP5 inhibitor project, biochemical, fluorescence, OMFP substrate, single point | purified PP1alpha | inhibition, % at 6.7 µM | 0.9% of 320,000 active | AID 2235, 2010;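 active means inhibition above the mean inhibition of all tested compounds plus 3 SD, computed separately for each screening campaign, cut at about 15% in these data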
Target sequence (P62136 whole entry, looked up): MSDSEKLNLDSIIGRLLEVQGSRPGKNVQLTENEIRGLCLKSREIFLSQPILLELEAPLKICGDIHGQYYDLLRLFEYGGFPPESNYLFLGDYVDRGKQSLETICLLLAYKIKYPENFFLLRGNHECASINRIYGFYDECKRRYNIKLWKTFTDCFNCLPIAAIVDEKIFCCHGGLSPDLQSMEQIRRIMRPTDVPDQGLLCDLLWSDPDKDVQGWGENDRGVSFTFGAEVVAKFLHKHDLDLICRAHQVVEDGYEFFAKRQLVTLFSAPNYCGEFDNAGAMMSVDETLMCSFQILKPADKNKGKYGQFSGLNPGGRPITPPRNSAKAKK
UBC13 polyUb = UBC13 polyubiquitin chain formation inhibitors, primary screen, biochemical, TR-FRET, uHTS | inhibition, % at 20 µM | 0.47% of 330,000 active; in the data active means inhibition above about 45%, passing the limit was not always enough
Target sequence (P61088 whole entry, looked up): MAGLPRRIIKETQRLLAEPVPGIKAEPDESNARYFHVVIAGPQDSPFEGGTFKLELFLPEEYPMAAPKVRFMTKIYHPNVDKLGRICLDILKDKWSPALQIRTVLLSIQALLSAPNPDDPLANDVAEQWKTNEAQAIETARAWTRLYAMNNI
pCIP destab = p/CIP-EGFP fusion destabilizers, primary screen, fluorescence, F442A cells | 16 h | decrease of EGFP signal, % at 10 µM | 0.01% of 290,000 active | AID 1984, 2009;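 active means EGFP signal decrease of at least 30% at 10 µM or well 3 SD below plate mean, unless failing retest; inactive means the rest, including hits failing retest or dose response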
T cruzi repl = inhibitors of intracellular T. cruzi growth, primary screen, luminescence, NIH3T3 host cells. T. cruzi beta-gal in NIH3T3, 90 h. inhibition, % (concentration not given with the values). 1.4% of 300,000 active. AID 1885, 2009;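 active means mean inhibition across valid replicates above about 55%, limit read from the data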;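 further: signal also drops with host cell toxicity which is not excluded here; higher percent means less beta-gal luminescence so fewer parasites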
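Assay system: NIH/3T3 fibroblasts plus reporter T. cruzi. Amount: NIH/3T3 cells, 5,000 per well. Buffer or medium: DMEM, 2% fetal bovine serum. Doses: compound pinned at 50 nL/well, DMSO. Schedule: ≥90 h infection period, 3 h prior cell attachment. Signal: luminescent β-galactosidase signal after 60 min lysis. Read-out: parasite load inhibition, %.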
Numbers stand for hits; n = inactive; u = inconclusive; x = not tested or not shown. Hits are enriched below; roughly 2.8% of the tested compounds scored in any of these assays.

SMILES	AI-2 QS mod	PP1 counter	UBC13 polyUb	pCIP destab	T cruzi repl
CCN1C(=O)/C(=C/c2nc3ccccc3c(=O)n2-c2ccc(C)cc2)c2ccccc21	n	n	n	n	73.8
N=c1c(S(=O)(=O)c2ccc(Cl)cc2)cc2c(=O)n3ccccc3nc2n1CCN1CCOCC1	n	n	n	n	n
CC(C)c1ccc2[nH]c(O)c(N=NC(=O)c3cccc(S(=O)(=O)N4CCCCC4)c3)c2c1	n	n	n	n	69.0
CCC(C)c1ccccc1NC(=O)c1cc2cccc([N+](=O)[O-])c2[nH]1 (stereo unspecified)	x	n	n	n	65
CC(CNC(=O)CCn1ccc2cc(S(=O)(=O)N3CCCC3)ccc21)c1ccccc1 (stereo unspecified)	n	n	n	n	n
Cc1ccc(-c2csc(/C(C#N)=C/Nc3ccc4c(c3)OCCO4)n2)cc1	n	n	n	n	n
O=C(c1cc([N+](=O)[O-])cc([N+](=O)[O-])c1)N1CCN(Cc2ccc3c(c2)OCO3)CC1	n	n	n	n	66
CCCCOc1ccc(C(=O)NNC(=S)NC(=O)CC)cc1	u	n	x	n	n
C/C(=N\N1C(=O)c2ccccc2NC1c1ccco1)c1ccccc1O (stereo unspecified)	n	n	n	n	61
Cn1c(C(=O)NCCCN2CCc3ccccc3C2)cc2c(=O)n(C)c3ccccc3c21	n	n	56	n	n
CCN1CCN(c2cc(C)c3cc(NC(=O)Cc4ccccc4OC)ccc3n2)CC1	n	n	n	n	70.6
Cc1nnc(NC(=O)c2ccc(S(=O)(=O)N3CCCCCC3)cc2)o1	n	16.8	n	n	n
CCOCCCn1c(=N)c(C(=O)NCc2ccc3c(c2)OCO3)cc2c(=O)n3cccc(C)c3nc21	n	n	n	n	58.1
CCOC(=O)C1=C(C)NC(C)=C(C(=O)OC)C1c1cccc(Cl)c1Cl (stereo unspecified)	n	n	n	n	n
CCCN1C(=O)c2[nH]nc(-c3cc(Cl)c(C)cc3O)c2C1c1ccc(O)c(OC)c1 (stereo unspecified)	n	n	n	n	n
Cc1cc(C(=O)N(C)CC2CCCN(CCc3ccc(F)cc3)C2)c(C)o1 (stereo unspecified)	n	n	n	n	56
C=C(C)COc1ccc(-c2ncncc2-c2ccccc2OC)c(O)c1	n	n	n	n	66.0
Cc1ccc(C)c(S(=O)(=O)N2CCN(C(=O)CCc3c[nH]c4ccccc34)CC2)c1	x	n	n	x	x
O=C(CCC1CCN(C(=O)c2cncs2)CC1)Nc1ccccc1	n	n	n	n	n
NC(=S)N/N=C/c1ccc(-c2ccccc2)o1	u	n	n	n	n
CC(=O)O[C@@]12CO[C@@H]1C[C@H](O)[C@@]1(C)C(=O)[C@H](O)C3=C(C)[C@@H](OC(=O)[C@H](O)[C@@H](NC(=O)OC(C)(C)C)c4ccccc4)C[C@](O)([C@@H](OC(=O)c4ccccc4)[C@H]21)C3(C)C	n	n	n	n	56.0
CCOc1ccccc1-c1nc(-c2ccc(NC(=O)Cc3ccccc3OC)cc2)no1	n	n	n	n	56.3
COc1ccc(/C(C)=N/N2C(=O)c3ccccc3NC2c2ccc(O)c(OC)c2)cc1 (stereo unspecified)	n	n	n	n	n
CN(C)/C=C1/Sc2ccccc2C1=O	n	n	n	n	n
CCCC(=O)NC(c1ccc(OC)c(OC)c1)c1cc(Cl)c2cccnc2c1O (stereo unspecified)	n	n	n	n	55.5
SMILES	AI-2 QS mod	PP1 counter	UBC13 polyUb	pCIP destab	T cruzi repl
O=C(Nc1ccc(OC(F)(F)F)cc1)N1CCN(c2ccnc3cc(Cl)ccc23)CC1	x	n	n	n	64
O=C(NCc1cccs1)Nc1cccc(Cl)c1	-91	n	n	x	n
O=C(Nc1ccccc1)OCCOc1ccccc1	n	n	n	n	n
COc1cc(/C=C\C(=O)O)cc(S(=O)(=O)N2CCCCCC2)c1OC	n	x	n	n	n
CC(=O)c1ccc(NS(=O)(=O)c2ccc3c(c2)N(C)CCO3)cc1	n	n	n	n	n
CC1CC(C)C[N+](=C2C=C(N3CCCC3)CC(C)(C)C2)C1 (stereo unspecified)	n	x	x	n	58.6
CCCNC(=O)Cn1sc2nc(C)cc(C)c2c1=O	n	n	n	n	56
Cn1c(=O)cc(SCC(=O)NCc2ccco2)c2ccccc21	n	n	n	n	n
CCC(C)N(CC(=O)Nc1cccc(C)c1C)C(=O)CCl (stereo unspecified)	n	n	n	n	69.0
CC(C)C(CCNC(=O)CC(Cc1ccccc1)c1ccco1)c1ccco1 (stereo unspecified)	n	n	n	n	n
COc1cc(/C=N/NC(=O)COc2c(C)cc([N+](=O)[O-])cc2C)ccc1OC(=O)c1ccccc1	n	n	n	n	n
Cn1c(N2CCOCC2)c(/C=N/O)c2ccccc21	n	n	n	n	n
COc1cc(NC(=O)CCN2CCN(Cc3ccccc3)CC2)cc(OC)c1	n	n	n	n	n
Cc1cccc(CCN2C(N(C)C)=NC[C@@H]2Cc2ccccc2)c1	x	x	n	x	x
CCCC(=O)NC(=S)Nc1cccc(C(C)=O)c1	-77.8	n	n	n	n
O=C(C1=C(O)C(=O)N(CCN2CCOCC2)C1c1cccc(Br)c1)c1cc2ccccc2o1 (stereo unspecified)	n	18.5	n	n	n
O=C(Nc1csc([N+](=O)[O-])c1)Nc1c(Cl)cccc1Cl	n	n	n	n	n
Clc1cc(/C=N\NC2=NCCN2)cc(Cl)n1	n	n	n	x	70
FC(F)(F)c1cccc(Nc2nc(N3CCCC3)nc(N3CCCC3)n2)c1	n	n	n	n	n
O=C(O)c1ccccc1-c1ccccc1C(=O)Nc1ccc(F)cc1	n	n	n	n	n
Cn1cc(Br)c(C(=O)NN2C(=O)C3C(C2=O)C2C=CC3C23CC3)n1 (stereo unspecified)	n	n	n	n	n
CCN(CC)CCn1c(SCC(=O)NCCC2=CCCCC2)nc2c(sc3ccccc32)c1=O	n	n	n	n	60.3
Cc1cccc(N2CCN(C(=S)Nc3ccc4nc(N5CCN(C)CC5)cc(C)c4c3)CC2)c1C	n	x	x	n	64.9
Nc1c(Cl)cc(-c2csc(N3CCCC3c3nc4cc(Cl)c(N5CCCCC5)cc4n3CCCO)n2)cc1Cl (stereo unspecified)	n	17	n	x	n
O=C(NCCc1c[nH]c2ccccc12)C1CCC(Cn2c(=S)[nH]c3ccccc3c2=O)CC1 (stereo unspecified)	n	n	n	n	75
COc1ccc(-c2nnc(NC(=O)c3ccc(S(=O)(=O)N4CCc5ccccc5C4)cc3)o2)cc1	n	n	n	n	73.5
O=C(Nc1cccc(-c2nc3ccccc3[nH]2)c1)c1cccc(NC(=O)c2ccco2)c1	n	16	n	n	u
COCCCN1C(=O)C(O)=C(C(=O)c2ccco2)C1c1ccccc1 (stereo unspecified)	n	n	n	n	n

Source: PubChem BioAssay (several laboratories)
